Data reported in ChEMBL document CHEMBL1128580, “Synthesis and antibacterial activity of some novel 1-substituted 1,4-dihydro-4-oxo-7-pyridinyl-3-quinolinecarboxylic acids. Potent antistaphylococcal agents” (1995).
Values after ≈ are worked out from the molar mass of the structure shown.

Each molecule was assayed on Escherichia coli (assay: Minimum Inhibitory concentration measured against Escherichia coli ATCC 1-25922).
Type: functional
Summary of the method: (§1)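 Broth microdilution on cultures kept as frozen stock, grown in Mueller Hinton II medium for 18–24 h at 37 °C. Suspension adjusted to absorbance 0.1 at 650 nm and diluted 1:10 in medium to give the inoculum. Final density 10⁵ cells/mL; plates incubated 24 h at 37 °C.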

| Structure (SMILES) | MIC [µg/mL] |
| --- | --- |
| Cc1cc(-c2ccc3c(=O)c(C(=O)O)cn(C4CC4)c3c2)cc(C)n1 | 0.25 (≈ 0.748 µM) |
| CCc1cc(-c2cc3c(cc2F)c(=O)c(C(=O)O)cn3C2CC2)ccn1 | 0.125 (≈ 0.355 µM) |
| O=C(O)c1cn(C2CC2)c2cc(-c3ccncc3)c(F)cc2c1=O | 0.03 (≈ 0.0925 µM) |
| CCn1cc(C(=O)O)c(=O)c2cc(F)c(-c3ccncc3)cc21 | 0.125 (≈ 0.4 µM) |
| Cc1cc(-c2cc3c(cc2F)c(=O)c(C(=O)O)cn3C2CC2)cc(CN(C)C)n1 | 0.06 (≈ 0.152 µM) |
| Cc1cc(-c2cc3c(cc2F)c(=O)c(C(=O)O)cn3C(C)(C)C)cc(C)n1 | 0.25 (≈ 0.679 µM) |
| Cc1cc(-c2cc3c(cc2F)c(=O)c(C(=O)O)cn3C2CC2)cc(C)n1 | 0.03 (≈ 0.0851 µM) |
| Cc1cc(-c2cc3c(cc2F)c(=O)c(C(=O)O)cn3C2CC2)ccn1 | 0.03 (≈ 0.0887 µM) |
| COCc1cc(-c2cc3c(cc2F)c(=O)c(C(=O)O)cn3C2CC2)cc(C)n1 | 0.25 (≈ 0.654 µM) |
| Cc1cc(-c2nc3c(cc2F)c(=O)c(C(=O)O)cn3C2CC2)cc(C)n1 | 0.125 (≈ 0.354 µM) |
| O=C(O)c1cn(C2CC2)c2cc(-c3cccnc3)c(F)cc2c1=O | 0.008 (≈ 0.0247 µM) |
| CNCc1cc(-c2cc3c(cc2F)c(=O)c(C(=O)O)cn3C2CC2)cc(C)n1 | 0.016 (≈ 0.0419 µM) |
| CNn1cc(C(=O)O)c(=O)c2cc(F)c(-c3cc(C)nc(C)c3)cc21 | 0.25 (≈ 0.732 µM) |
| Cc1cc(-c2ccc3c(=O)c(C(=O)O)cn(C4CC4)c3c2F)cc(C)n1 | 0.06 (≈ 0.17 µM) |

These molecules were tested on Pseudomonas aeruginosa (assay: Minimum Inhibitory concentration measured against Pseudomonas aeruginosa ATCC 27853).
Type: functional
Summary of the method: as §1

| Structure (SMILES) | MIC [µg/mL] |
| --- | --- |
| Cc1cc(-c2ccc3c(=O)c(C(=O)O)cn(C4CC4)c3c2)cc(C)n1 | > 4 |
| CCc1cc(-c2cc3c(cc2F)c(=O)c(C(=O)O)cn3C2CC2)ccn1 | 4 (≈ 11.4 µM) |
| O=C(O)c1cn(C2CC2)c2cc(-c3ccncc3)c(F)cc2c1=O | 2 (≈ 6.17 µM) |
| CCn1cc(C(=O)O)c(=O)c2cc(F)c(-c3ccncc3)cc21 | 2 (≈ 6.4 µM) |
| Cc1cc(-c2cc3c(cc2F)c(=O)c(C(=O)O)cn3C2CC2)cc(CN(C)C)n1 | 8 (≈ 20.2 µM) |
| Cc1cc(-c2cc3c(cc2F)c(=O)c(C(=O)O)cn3C(C)(C)C)cc(C)n1 | > 4 |
| Cc1cc(-c2cc3c(cc2F)c(=O)c(C(=O)O)cn3C2CC2)cc(C)n1 | 2 (≈ 5.68 µM) |
| Cc1cc(-c2cc3c(cc2F)c(=O)c(C(=O)O)cn3C2CC2)ccn1 | 2 (≈ 5.91 µM) |
| COCc1cc(-c2cc3c(cc2F)c(=O)c(C(=O)O)cn3C2CC2)cc(C)n1 | 8 (≈ 20.9 µM) |
| Cc1cc(-c2nc3c(cc2F)c(=O)c(C(=O)O)cn3C2CC2)cc(C)n1 | 8 (≈ 22.6 µM) |
| O=C(O)c1cn(C2CC2)c2cc(-c3cccnc3)c(F)cc2c1=O | 1 (≈ 3.08 µM) |
| CNCc1cc(-c2cc3c(cc2F)c(=O)c(C(=O)O)cn3C2CC2)cc(C)n1 | 1 (≈ 2.62 µM) |
| CNn1cc(C(=O)O)c(=O)c2cc(F)c(-c3cc(C)nc(C)c3)cc21 | > 4 |

What follows are molecules tested on Staphylococcus aureus (assay: Minimum Inhibitory concentration measured against Staphylococcus aureus ATCC 29213).
Type: functional
Summary of the method: as §1

| Structure (SMILES) | MIC [µg/mL] |
| --- | --- |
| Cc1cc(-c2ccc3c(=O)c(C(=O)O)cn(C4CC4)c3c2)cc(C)n1 | 0.06 (≈ 0.179 µM) |
| CCc1cc(-c2cc3c(cc2F)c(=O)c(C(=O)O)cn3C2CC2)ccn1 | 0.03 (≈ 0.0851 µM) |
| O=C(O)c1cn(C2CC2)c2cc(-c3ccncc3)c(F)cc2c1=O | 0.06 (≈ 0.185 µM) |
| CCn1cc(C(=O)O)c(=O)c2cc(F)c(-c3ccncc3)cc21 | 0.25 (≈ 0.801 µM) |
| Cc1cc(-c2cc3c(cc2F)c(=O)c(C(=O)O)cn3C2CC2)cc(CN(C)C)n1 | 0.06 (≈ 0.152 µM) |
| Cc1cc(-c2cc3c(cc2F)c(=O)c(C(=O)O)cn3C(C)(C)C)cc(C)n1 | 0.03 (≈ 0.0814 µM) |
| Cc1cc(-c2cc3c(cc2F)c(=O)c(C(=O)O)cn3C2CC2)cc(C)n1 | 0.008 (≈ 0.0227 µM) |
| Cc1cc(-c2cc3c(cc2F)c(=O)c(C(=O)O)cn3C2CC2)ccn1 | 0.016 (≈ 0.0473 µM) |
| COCc1cc(-c2cc3c(cc2F)c(=O)c(C(=O)O)cn3C2CC2)cc(C)n1 | 0.03 (≈ 0.0785 µM) |
| Cc1cc(-c2nc3c(cc2F)c(=O)c(C(=O)O)cn3C2CC2)cc(C)n1 | 0.03 (≈ 0.0849 µM) |
| O=C(O)c1cn(C2CC2)c2cc(-c3cccnc3)c(F)cc2c1=O | 0.016 (≈ 0.0493 µM) |
| CNCc1cc(-c2cc3c(cc2F)c(=O)c(C(=O)O)cn3C2CC2)cc(C)n1 | 0.125 (≈ 0.328 µM) |
| CNn1cc(C(=O)O)c(=O)c2cc(F)c(-c3cc(C)nc(C)c3)cc21 | 0.06 (≈ 0.176 µM) |
| Cc1cc(-c2ccc3c(=O)c(C(=O)O)cn(C4CC4)c3c2F)cc(C)n1 | 0.008 (≈ 0.0227 µM) |

What follows are molecules tested on Streptococcus pyogenes (assay: Minimum Inhibitory concentration measured against Streptococcus pyogenes ATCC 6301).
Type: functional
Summary of the method: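 ATCC 6301 was grown in brain heart infusion broth with 10% heat-inactivated horse serum for 18–24 h at 37 °C. Suspension brought to absorbance 0.1 at 650 nm, then diluted 1:10 in the same medium. Broth microdilution at a final 10⁵ cells/mL, incubated 24 h at 37 °C.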

| Structure (SMILES) | MIC [µg/mL] |
| --- | --- |
| Cc1cc(-c2ccc3c(=O)c(C(=O)O)cn(C4CC4)c3c2)cc(C)n1 | 0.5 (≈ 1.5 µM) |
| CCc1cc(-c2cc3c(cc2F)c(=O)c(C(=O)O)cn3C2CC2)ccn1 | 0.25 (≈ 0.709 µM) |
| O=C(O)c1cn(C2CC2)c2cc(-c3ccncc3)c(F)cc2c1=O | 0.25 (≈ 0.771 µM) |
| CCn1cc(C(=O)O)c(=O)c2cc(F)c(-c3ccncc3)cc21 | 2 (≈ 6.4 µM) |
| Cc1cc(-c2cc3c(cc2F)c(=O)c(C(=O)O)cn3C2CC2)cc(CN(C)C)n1 | 0.5 (≈ 1.26 µM) |
| Cc1cc(-c2cc3c(cc2F)c(=O)c(C(=O)O)cn3C(C)(C)C)cc(C)n1 | 0.125 (≈ 0.339 µM) |
| Cc1cc(-c2cc3c(cc2F)c(=O)c(C(=O)O)cn3C2CC2)cc(C)n1 | 0.03 (≈ 0.0851 µM) |
| Cc1cc(-c2cc3c(cc2F)c(=O)c(C(=O)O)cn3C2CC2)ccn1 | 0.06 (≈ 0.177 µM) |
| COCc1cc(-c2cc3c(cc2F)c(=O)c(C(=O)O)cn3C2CC2)cc(C)n1 | 0.125 (≈ 0.327 µM) |
| Cc1cc(-c2nc3c(cc2F)c(=O)c(C(=O)O)cn3C2CC2)cc(C)n1 | 0.25 (≈ 0.708 µM) |
| O=C(O)c1cn(C2CC2)c2cc(-c3cccnc3)c(F)cc2c1=O | 0.125 (≈ 0.385 µM) |
| CNCc1cc(-c2cc3c(cc2F)c(=O)c(C(=O)O)cn3C2CC2)cc(C)n1 | 0.25 (≈ 0.655 µM) |
| CNn1cc(C(=O)O)c(=O)c2cc(F)c(-c3cc(C)nc(C)c3)cc21 | 1 (≈ 2.93 µM) |

What follows are molecules tested on Bacteroides fragilis (assay: Minimum Inhibitory concentration measured against Bacteroides fragilis ATCC 25285).
Type: functional
Summary of the method: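 Anaerobic broth microdilution. Grown in brain heart infusion broth with 5 µg/mL hemin and 0.5 µg/mL vitamin K for 48 h at 37 °C under 5% CO₂, 10% H₂, 85% N₂. Adjusted to absorbance 0.1 at 650 nm and diluted 1:10. Final 10⁵ cells/mL; plates incubated anaerobically for 48 h at 37 °C.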

| Structure (SMILES) | MIC [µg/mL] |
| --- | --- |
| Cc1cc(-c2ccc3c(=O)c(C(=O)O)cn(C4CC4)c3c2)cc(C)n1 | > 4 |
| CCc1cc(-c2cc3c(cc2F)c(=O)c(C(=O)O)cn3C2CC2)ccn1 | 1 (≈ 2.84 µM) |
| O=C(O)c1cn(C2CC2)c2cc(-c3ccncc3)c(F)cc2c1=O | 1 (≈ 3.08 µM) |
| CCn1cc(C(=O)O)c(=O)c2cc(F)c(-c3ccncc3)cc21 | 16 (≈ 51.2 µM) |
| Cc1cc(-c2cc3c(cc2F)c(=O)c(C(=O)O)cn3C2CC2)cc(CN(C)C)n1 | 2 (≈ 5.06 µM) |
| Cc1cc(-c2cc3c(cc2F)c(=O)c(C(=O)O)cn3C(C)(C)C)cc(C)n1 | 1 (≈ 2.71 µM) |
| Cc1cc(-c2cc3c(cc2F)c(=O)c(C(=O)O)cn3C2CC2)cc(C)n1 | 0.5 (≈ 1.42 µM) |
| Cc1cc(-c2cc3c(cc2F)c(=O)c(C(=O)O)cn3C2CC2)ccn1 | 0.5 (≈ 1.48 µM) |
| COCc1cc(-c2cc3c(cc2F)c(=O)c(C(=O)O)cn3C2CC2)cc(C)n1 | 1 (≈ 2.62 µM) |
| Cc1cc(-c2nc3c(cc2F)c(=O)c(C(=O)O)cn3C2CC2)cc(C)n1 | 2 (≈ 5.66 µM) |
| O=C(O)c1cn(C2CC2)c2cc(-c3cccnc3)c(F)cc2c1=O | 0.5 (≈ 1.54 µM) |
| CNCc1cc(-c2cc3c(cc2F)c(=O)c(C(=O)O)cn3C2CC2)cc(C)n1 | 2 (≈ 5.24 µM) |
| CNn1cc(C(=O)O)c(=O)c2cc(F)c(-c3cc(C)nc(C)c3)cc21 | > 4 |

These molecules were tested on Enterococcus faecalis (assay: Minimum Inhibitory concentration measured against Streptococcus faecalis ATCC 29212).
Type: functional
Summary of the method: as §1

| Structure (SMILES) | MIC [µg/mL] |
| --- | --- |
| Cc1cc(-c2ccc3c(=O)c(C(=O)O)cn(C4CC4)c3c2)cc(C)n1 | 0.5 (≈ 1.5 µM) |
| CCc1cc(-c2cc3c(cc2F)c(=O)c(C(=O)O)cn3C2CC2)ccn1 | 0.25 (≈ 0.709 µM) |
| O=C(O)c1cn(C2CC2)c2cc(-c3ccncc3)c(F)cc2c1=O | 0.5 (≈ 1.54 µM) |
| CCn1cc(C(=O)O)c(=O)c2cc(F)c(-c3ccncc3)cc21 | 1 (≈ 3.2 µM) |
| Cc1cc(-c2cc3c(cc2F)c(=O)c(C(=O)O)cn3C2CC2)cc(CN(C)C)n1 | 0.5 (≈ 1.26 µM) |
| Cc1cc(-c2cc3c(cc2F)c(=O)c(C(=O)O)cn3C(C)(C)C)cc(C)n1 | 0.25 (≈ 0.679 µM) |
| Cc1cc(-c2cc3c(cc2F)c(=O)c(C(=O)O)cn3C2CC2)cc(C)n1 | 0.06 (≈ 0.17 µM) |
| Cc1cc(-c2cc3c(cc2F)c(=O)c(C(=O)O)cn3C2CC2)ccn1 | 0.06 (≈ 0.177 µM) |
| COCc1cc(-c2cc3c(cc2F)c(=O)c(C(=O)O)cn3C2CC2)cc(C)n1 | 0.125 (≈ 0.327 µM) |
| Cc1cc(-c2nc3c(cc2F)c(=O)c(C(=O)O)cn3C2CC2)cc(C)n1 | 0.125 (≈ 0.354 µM) |
| O=C(O)c1cn(C2CC2)c2cc(-c3cccnc3)c(F)cc2c1=O | 0.25 (≈ 0.771 µM) |
| CNCc1cc(-c2cc3c(cc2F)c(=O)c(C(=O)O)cn3C2CC2)cc(C)n1 | 0.2 (≈ 0.524 µM) |
| CNn1cc(C(=O)O)c(=O)c2cc(F)c(-c3cc(C)nc(C)c3)cc21 | 0.5 (≈ 1.46 µM) |
